For test [1], the species on record is Rattus norvegicus. The experiment in a line: Stereotyped behavior in Sprague-Dawley rat pretreated with nialamide assessed as bilateral behavior at 3.125 to 25 µg, bilateral intrastriatal.
Test [2] is filed under the species Rattus norvegicus. Description: Stereotyped behavior in Sprague-Dawley rat pretreated with nialamide assessed as biting behavior at 3.125 to 25 µg, bilateral intrastriatal.
The subject of test [3] is Rattus norvegicus. Description: Behavioral responses in Sprague-Dawley rat with unilateral 6-OHDA lesion of nigrostriatal pathway assessed as bilateral response at 6.25 to 25 […] into caudate-putamen. Format: functional, organism-based. The method in brief: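 Guide cannulae implanted chronically; rats used 10-14 days after surgery. Nialamide 100 mg/kg ip given 2 h before injection. Drug dissolved in nitrogen-bubbled distilled water and injected bilaterally into caudate-putamen through injection units 1.5 mm below guide tips. Photocell counts per 5-min period recorded every 10 min up to 7 h. Biting and sniffing scored on intensity scales. Six to twelve rats per dose.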

The subject of test [4] is Rattus norvegicus. The experiment in a line: Stereotyped behavior in Sprague-Dawley rat with unilateral 6-OHDA lesion of nigrostriatal pathway assessed as continuous biting at 0.5 to 4 mg/kg, sc. It is filed as functional, organism-based.
For test [5], the species on record is Rattus norvegicus. The experiment in a line: Behavioral responses in Sprague-Dawley rat pretreated with nialamide assessed as hyperactivity response at 6.25 to 25 µg direct injection into caudate-putamen.
Test [6] relates to Rattus norvegicus. The experiment in a line: Stereotyped behavior in Sprague-Dawley rat with unilateral 6-OHDA lesion of nigrostriatal pathway assessed as sniffing and repetitive head and limb movements up to 4 mg/kg, sc. Format: functional, organism-based. On the set-up: dose 4 mg/kg.
The species entered for test [7] is Rattus norvegicus. The experiment in a line: Stereotyped behavior in Sprague-Dawley rat pretreated with nialamide assessed as hyperactivity behavior at 3.125 to 25 µg, bilateral intrastriatal.
The species entered for test [8] is Rattus norvegicus. The experiment in a line: Stereotyped behavior in Sprague-Dawley rat pretreated with nialamide assessed as sniffing behavior at 3.125 to 25 µg, bilateral intrastriatal.
The test system of test [9] is Rattus norvegicus. Description: Circling behavior in Sprague-Dawley rat with unilateral 6-OHDA lesion of nigrostriatal pathway assessed as number of revolutions performed per min at 0.25 to 4 mg/kg, sc. It is filed as functional, organism-based. The method in brief:
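Unilateral lesion made by infusing 4 µl 6-OHDA at 1 µl/min into the medial forebrain bundle in the lateral hypothalamus. Rats were tested 7-21 days later with drug given sc in distilled water containing 0.1% sodium metabisulfite. Contralateral circling was counted as revolutions per min. Values are the mean of at least five rats.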

For test [10], the system named is Rattus norvegicus. The experiment in a line: Antagonism of dopamine-induced hyperactivity in Sprague-Dawley rat with unilateral 6-OHDA lesion of nigrostriatal pathway at 0.1 to 1 mg/kg, sc after 2.5 hrs treated bilateral injection of 50 ug of dopamine into the nucleus accumbens. Format: functional, organism-based. The method in brief:
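Rats received nialamide 100 mg/kg ip, then 2 h later 50 µg dopamine bilaterally into the nucleus accumbens. At 2.5 h, at peak hyperactivity, test drug was given sc in water with 0.1% sodium metabisulfite. Locomotion was measured as photocell beam interruptions per 5 min. Five to eight rats were used per dose.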

The subject of test [11] is Rattus norvegicus. The experiment in a line: Behavioral responses in Sprague-Dawley rat with unilateral 6-OHDA lesion of nigrostriatal pathway assessed as hyperactivity response at 3.125 to 25 […] into nucleus accumbens. Format: functional, organism-based. The method in brief: (§1)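 Guide cannulae implanted chronically; rats used 10-14 days after surgery. Nialamide 100 mg/kg ip given 2 h before injection. Drug in nitrogen-bubbled distilled water injected bilaterally into nucleus accumbens through units 2.5 mm below guide tips. Hyperactivity counted as photocell interruptions per 5-min period, recorded every 10 min up to 7 h. Biting and sniffing scored on intensity scales. Six to twelve rats per dose.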

The subject of test [12] is Rattus norvegicus. The experiment in a line: Circling behavior in sc dosed Sprague-Dawley rat with unilateral 6-OHDA lesion of nigrostriatal pathway assessed as number of revolutions performed per min. It is filed as functional, organism-based. The method in brief:
(§2)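 Unilateral lesion made with 6-OHDA, 4 µl of 2 µg/µl at 1 µl/min, into medial forebrain bundle area of lateral hypothalamus. Rats tested 7-21 days later. Drug given sc in distilled water with 0.1% sodium metabisulfite. Contralateral circling counted as revolutions per minute. Mean of at least five rats.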

Test [13] relates to Rattus norvegicus. Description: Behavioral responses in Sprague-Dawley rat with unilateral 6-OHDA lesion of nigrostriatal pathway assessed as hyperactivity response at 6.25 to 50 […] direct injection into nucleus accumbens. Format: functional, organism-based. The essentials: (§3)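 Nialamide 100 mg/kg ip was given 2 h beforehand. Drug was dissolved in nitrogen-bubbled water and injected bilaterally through chronic guide cannulae 10-14 days after surgery. Injection units extended 1.5 mm (caudate-putamen) or 2.5 mm (nucleus accumbens) below the guides. Biting and sniffing were scored in photocell boxes, and hyperactivity was counted as beam interruptions per 5 min, recorded every 10 min for up to 7 h. Six to twelve rats were used per dose.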

In test [14] the test system is Rattus norvegicus. Description: Stereotyped behavior in Sprague-Dawley rat with unilateral 6-OHDA lesion of nigrostriatal pathway assessed as continuous biting at 2 mg/kg, sc. It is filed as functional, organism-based. Further details: dose 2 mg/kg.
The species named for test [15] is Rattus norvegicus. Description: Stereotyped behavior in Sprague-Dawley rat with unilateral 6-OHDA lesion of nigrostriatal pathway assessed as continuous biting. Format: functional, organism-based.
The test system of test [16] is Rattus norvegicus. The experiment in a line: Stereotyped behavior in sc dosed Sprague-Dawley rat with unilateral 6-OHDA lesion of nigrostriatal pathway assessed as sniffing and repetitive head and limb movements. Format: functional, organism-based.
Test [17] deals with Rattus norvegicus. Description: Stereotyped behavior in Sprague-Dawley rat with unilateral 6-OHDA lesion of nigrostriatal pathway assessed as maximal sniffing and repetitive head and limb movements at 0.5 mg/kg, sc. It is filed as functional, organism-based. Further details: dose 0.5 mg/kg.
The species named for test [18] is Rattus norvegicus. Description: Stereotyped behavior in Sprague-Dawley rat pretreated with nialamide assessed as sniffing behavior at 50 µg, bilateral intrastriatal.
Test [19] concerns Rattus norvegicus. Description: Stereotyped behavior in Sprague-Dawley rat with unilateral 6-OHDA lesion of nigrostriatal pathway assessed as sniffing behavior at 6.25 to 50 […] into nucleus accumbens. It is filed as functional, organism-based. The essentials: as §3
Test [20] concerns Rattus norvegicus. Description: Antagonism of dopamine-induced hyperactivity in sc dosed Sprague-Dawley rat with unilateral 6-OHDA lesion of nigrostriatal pathway after 2.5 hrs treated bilateral injection of 50 ug of dopamine into the nucleus accumbens. It is filed as functional, organism-based. The method in brief:
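Rats pretreated with nialamide 100 mg/kg ip; 2 h later, 50 µg dopamine bilaterally into nucleus accumbens. At 2.5 h, at peak hyperactivity, test drug given sc in distilled water with 0.1% sodium metabisulfite. Activity read as photocell beam interruptions per 5-min period. Five to eight rats per dose.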

Test [21] concerns Rattus norvegicus. Description: Stereotyped behavior in Sprague-Dawley rat with unilateral 6-OHDA lesion of nigrostriatal pathway assessed as biting behavior at 25 to 50 […] into caudate-putamen. Format: functional, organism-based. The essentials: as §3
Test [22] deals with Rattus norvegicus. The experiment in a line: Stereotyped behavior in Sprague-Dawley rat with unilateral 6-OHDA lesion of nigrostriatal pathway assessed as biting behavior at 6.25 to 50 […] into nucleus accumbens. It is filed as functional, organism-based. The method in brief:
as §3

The subject of test [23] is Rattus norvegicus. Description: Circling behavior in Sprague-Dawley rat with unilateral 6-OHDA lesion of nigrostriatal pathway assessed as number of revolutions performed per min at 0.5 to 2 mg/kg, sc. Format: functional, organism-based. The essentials:
as §2

Test [24] deals with Rattus norvegicus. The experiment in a line: Stereotyped behavior in Sprague-Dawley rat with unilateral 6-OHDA lesion of nigrostriatal pathway assessed as continuous biting up to 4 mg/kg, sc. Format: functional, organism-based. Further details: dose 4 mg/kg.
In test [25] the test system is Rattus norvegicus. Description: Stereotyped behavior in Sprague-Dawley rat with unilateral 6-OHDA lesion of nigrostriatal pathway assessed as maximal biting behavior at 25 […] into nucleus accumbens. Format: functional, organism-based. The essentials:
as §1

The subject of test [26] is Rattus norvegicus. The experiment in a line: Stereotyped behavior in Sprague-Dawley rat with unilateral 6-OHDA lesion of nigrostriatal pathway assessed as continuous biting at 0.1 mg/kg, sc. It is filed as functional, organism-based. Further details: dose 0.1 mg/kg.
The species named for test [27] is Rattus norvegicus. The experiment in a line: Behavioral responses in Sprague-Dawley rat pretreated with nialamide assessed as hyperactivity response at 25 µg, bilateral intrastriatal.
Test [28] deals with Rattus norvegicus. Description: Stereotyped behavior in Sprague-Dawley rat with unilateral 6-OHDA lesion of nigrostriatal pathway assessed as biting behavior at 3.125 to 25 […] into nucleus accumbens. It is filed as functional, organism-based. The method in brief:
as §1

For test [29], the species on record is Rattus norvegicus. The experiment in a line: Stereotyped behavior in Sprague-Dawley rat pretreated with nialamide assessed as biting behavior at 25 µg, bilateral intrastriatal.
In test [30] the test system is Rattus norvegicus. The experiment in a line: Stereotyped behavior in Sprague-Dawley rat with unilateral 6-OHDA lesion of nigrostriatal pathway assessed as sniffing and repetitive head and limb movements at 0.0063 to 0.05 mg/kg, sc. It is filed as functional, organism-based.
Test [31] is filed under the species Rattus norvegicus. Description: Stereotyped behavior in Sprague-Dawley rat pretreated with nialamide assessed as sniffing behavior at 25 µg, bilateral intrastriatal.
For test [32], the system named is Rattus norvegicus. Description: Stereotyped behavior in Sprague-Dawley rat with unilateral 6-OHDA lesion of nigrostriatal pathway assessed as sniffing behavior at 25 […] into nucleus accumbens. Format: functional, organism-based. The essentials: as §1

The source made the active and inactive calls. The calls are words filed in the database; no cut-off is given here.

Take `CCCN1CCc2ccccc2C1Cc1ccc(O)c(O)c1` (racemic): the result in [1], in [2], in test [3], in [4], in test [5] and in test [6] was inactive. The result in test [7], in test [8], in test [9] and in [11] was inactive. Further, the inhibition result in [10] was “inactive”.
With `CCCN1CCc2ccccc2C1Cc1ccc(O)cc1` (racemic), the result in test [1], in [2], in test [3], in test [4], in test [5] and in test [6] was inactive. Moreover, the outcome in [7], in test [8], in test [9] and in [11] was inactive. Further, the inhibition result in test [10] was “inactive”.
With `CN1CCc2cccc3c2[C@H]1Cc1ccc(O)c(O)c1-3`, the Activity entry in test [12], in test [15] and in test [16] was “Dose-dependent effect” throughout. In addition, the result in test [13], in [14], in [17], in test [19], in test [21] and in test [22] was Active. The outcome in [3], in test [5] and in test [18] was inactive. For the same molecule, in test [20], the inhibition entry is “Dose-dependent effect”. Moreover, the inhibition result in test [10] was “inactive”.
As for `CN1CCc2cccc3c2C1Cc1c(O)cccc1-3` (racemic), the result in test [3] and in [5] was inactive.
Take `NCCc1ccc(O)c(O)c1`: the result in test [13] was inactive. The outcome in test [3] and in test [5] was Active.
Take `CCCN1CCc2cccc3c2C1Cc1ccc(O)cc1-3` (stereo unspecified): the outcome in test [1], in test [2], in test [3], in [5], in [6] and in test [7] was inactive. The result in test [8] and in test [11] was inactive. The Activity entry in test [23] was “Dose-dependent effect”. Besides, the inhibition result in [10] was “inactive”. Besides, in test [24], the outcome was Active.
For `CCCN1CCc2cccc3c2[C@H]1Cc1ccc(O)c(O)c1-3`, in [12], the Activity result was “Dose-dependent effect”. Further, the result in test [25], in test [26], in test [28], in [29], in test [30] and in [31] was Active. For the same molecule, the result in test [32] was Active. In addition, the result in test [27], in test [3], in test [5] and in test [11] was inactive. The inhibition result in test [20] was “Dose-dependent effect”.
Regarding `CCCN1CCc2cccc3c2C1Cc1c(O)cccc1-3` (racemic), the result in test [1], in [2], in test [3], in test [5], in [6] and in test [7] was inactive. Also, the outcome in test [8], in test [9] and in [11] was inactive. Further, the inhibition entry in test [10] is “inactive”. In addition, in [24], the outcome was Active.

The values above are taken from ChEMBL document CHEMBL3244245, “Aporphines, 21. (1,2) Dopaminergic activity of aporphine and benzylisoquinoline derivatives. Synthesis of 8-hydroxyaporphines and 1-(hydroxybenzyl)-2-n-propyl-1,2,3,4-tetrahydroisoquinolines” (J Med Chem, 1977).
